Data: ChEMBL document CHEMBL1127788, “Iodinated 2-aminotetralins and 3-amino-1-benzopyrans: ligands for dopamine D2 and D3 receptors” (J Med Chem, 1994)

How the values were obtained:
[1] = biological target: T1, 5-hydroxytryptamine receptor 1A (Rattus norvegicus, UniProt P19327); assay: Tested for the inhibitory activity against 5-hydroxytryptamine 1A receptor in rat hippocampal; type: tissue-based, Hippocampus
T1 sequence (P19327 whole entry): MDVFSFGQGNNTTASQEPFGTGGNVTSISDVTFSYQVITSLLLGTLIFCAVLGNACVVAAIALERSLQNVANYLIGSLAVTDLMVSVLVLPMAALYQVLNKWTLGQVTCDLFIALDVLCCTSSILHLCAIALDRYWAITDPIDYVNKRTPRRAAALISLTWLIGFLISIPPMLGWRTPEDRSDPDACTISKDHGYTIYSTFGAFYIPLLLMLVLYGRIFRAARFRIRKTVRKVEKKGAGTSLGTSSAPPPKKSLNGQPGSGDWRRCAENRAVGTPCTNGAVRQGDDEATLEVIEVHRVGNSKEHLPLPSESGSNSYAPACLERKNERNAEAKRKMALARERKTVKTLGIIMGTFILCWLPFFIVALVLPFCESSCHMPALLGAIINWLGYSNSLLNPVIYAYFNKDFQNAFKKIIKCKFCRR
Outline: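 Rat hippocampal homogenate in ice-cold 50 mM Tris-HCl pH 7.4, spun at 20000g for 20 min. Pellet lysed in water, preincubated at 37 °C to remove endogenous serotonin, then resuspended in Tris with 2 mM MgCl2. Nonspecific binding: 10 μM 5-HT. Filtration, γ counting, Ki by LIGAND fit.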

D(3) dopamine receptor = D(3) dopamine receptor (Homo sapiens, UniProt P35462); assay: Tested for the inhibitory activity against Dopamine D3 receptor in infected Sf9 cells; type: cell-based
Chain of D(3) dopamine receptor (P35462 whole entry): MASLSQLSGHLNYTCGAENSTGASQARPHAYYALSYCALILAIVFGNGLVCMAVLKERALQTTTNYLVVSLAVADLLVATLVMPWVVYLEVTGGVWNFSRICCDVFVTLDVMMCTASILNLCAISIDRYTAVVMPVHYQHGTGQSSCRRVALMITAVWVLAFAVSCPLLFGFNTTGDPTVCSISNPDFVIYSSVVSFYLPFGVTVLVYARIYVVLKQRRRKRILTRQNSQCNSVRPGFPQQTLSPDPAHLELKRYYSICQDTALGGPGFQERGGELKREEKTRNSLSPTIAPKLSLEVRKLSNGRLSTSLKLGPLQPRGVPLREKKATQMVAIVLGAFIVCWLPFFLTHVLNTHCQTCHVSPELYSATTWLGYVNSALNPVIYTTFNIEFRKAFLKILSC
Outline: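 Membranes from Sf9 cells infected with AcMNPVrD3, in 50 mM Tris pH 7.4 with 120 mM NaCl, protease inhibitors and BSA 1 mg/mL. Nonspecific binding: 10 μM (+)butaclamol or 1 μM 7-OH-DPAT. Filtration onto PEI-soaked glass fiber, γ counting, LIGAND nonlinear fit.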

[2] = biological target: T2, Sigma non-opioid intracellular receptor 1 (Rattus norvegicus, UniProt Q9R0C9); assay: Tested for the inhibitory activity against sigma receptor rat cerebellar
T2 sequence (Q9R0C9 whole entry): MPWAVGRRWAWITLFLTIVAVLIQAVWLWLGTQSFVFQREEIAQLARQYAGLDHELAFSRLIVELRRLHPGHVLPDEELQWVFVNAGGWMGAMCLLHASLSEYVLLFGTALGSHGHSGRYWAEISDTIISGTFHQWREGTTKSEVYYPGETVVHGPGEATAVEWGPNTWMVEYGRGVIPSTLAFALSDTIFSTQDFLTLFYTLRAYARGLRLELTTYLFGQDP
Outline: (§1)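 Rat cerebellar homogenate (65–75 μg) with 0.3–0.5 nM [125I]-S-(-)-trans-7-OH-PIPAT plus 15 nM spiperone and varying inhibitor, 20 min at 25 °C. Nonspecific binding: 10 μM haloperidol. Vacuum filtration through PEI-presoaked glass fiber filters, washed with ice-cold 50 mM Tris-HCl pH 7.4.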

D(2) dopamine receptor [3] = biological target: T3, D(2) dopamine receptor (Homo sapiens, UniProt P14416); assay: Tested for the inhibitory activity against Dopamine D2 receptor in infected Sf9 cells; type: cell-based
T3 sequence (P14416 whole entry): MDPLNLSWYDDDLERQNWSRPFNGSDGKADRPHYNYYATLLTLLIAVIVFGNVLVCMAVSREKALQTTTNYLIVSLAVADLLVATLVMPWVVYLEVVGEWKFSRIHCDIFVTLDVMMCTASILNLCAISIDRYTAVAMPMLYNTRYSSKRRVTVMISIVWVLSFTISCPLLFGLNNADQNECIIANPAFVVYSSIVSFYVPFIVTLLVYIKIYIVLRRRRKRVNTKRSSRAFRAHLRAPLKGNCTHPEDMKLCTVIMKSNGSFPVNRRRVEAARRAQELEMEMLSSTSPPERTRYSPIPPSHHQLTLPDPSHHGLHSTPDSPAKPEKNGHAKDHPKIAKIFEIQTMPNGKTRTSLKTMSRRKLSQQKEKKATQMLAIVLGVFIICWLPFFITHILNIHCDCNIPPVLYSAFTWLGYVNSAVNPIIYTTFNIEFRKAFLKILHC
Outline: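 Membranes from Sf9 cells infected with AcMNPVrD2 baculovirus (non-G-protein coupled, low-affinity D2). Drugs up to 10^-5 M displace 0.1 nM [125I]-NCQ298 in 50 mM Tris pH 7.4, 120 mM NaCl, protease inhibitors, BSA 1 mg/mL. Incubation 30 min at 37 °C, filtration, gamma counting. Nonspecific binding with 10 μM (+)-butaclamol or 1 μM 7-OH-DPAT. Ki by nonlinear least-squares fitting.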

[4] = biological target: T2, Sigma non-opioid intracellular receptor 1; assay: tested for the inhibitory activity against sigma receptor rat cerebellar; outline: as §1
D(2) dopamine receptor [5] = biological target: T3, D(2) dopamine receptor; assay: Tested for the inhibitory activity against D2H (high-affinity states) receptor in infected HEK 293 cells.; type: cell-based, HEK293
Outline: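 Competition binding on membranes of HEK293 cells expressing dopamine D2 receptors in high-affinity (G-protein coupled) states. Radioligand [125I]-R-(+)-trans-7-OH-PIPAT. […] Ki from iterative nonlinear least-squares curve fitting.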

CCCN(C/C=C/I)C1COc2c(O)cccc2C1 (centres undefined)
Ki [1]: 1270 nM | Ki (D(3) dopamine receptor): 31.4 nM | Ki [2]: 492 nM | Ki (D(2) dopamine receptor [3]): > 5000 nM

Oc1ccc2c(c1)CC(NC/C=C/I)CC2 (centres undefined)
Ki (D(3) dopamine receptor): 30.2 nM | Ki [4]: 1.68 nM

CCCN(C/C=C/I)C1CCc2c(O)cccc2C1 (centres undefined)
Ki [1]: 47.9 nM | Ki (D(3) dopamine receptor): 0.99 nM | Ki (D(2) dopamine receptor [5]): 3.6 nM | Ki [2]: 1240 nM | Ki (D(2) dopamine receptor [3]): 324 nM

CCCN(C/C=C/I)C1COc2ccc(O)cc2C1 (centres undefined)
Ki [1]: 619 nM | Ki (D(3) dopamine receptor): 6.69 nM | Ki [2]: > 10000 nM | Ki (D(2) dopamine receptor [3]): 784 nM

CCCN(C/C=C/I)C1CCc2ccc(O)cc2C1 (centres undefined)
Ki (D(2) dopamine receptor [5]): 6.6 nM | Ki [2]: 3.2 nM | Ki (D(2) dopamine receptor [3]): 265 nM

CCCN(CCC)C1CCc2ccc(O)cc2C1 (centres undefined)
Ki [2]: 23.2 nM

CCCN(C/C=C/I)C1CCc2cc(O)ccc2C1 (centres undefined)
Ki [1]: 297 nM | Ki (D(3) dopamine receptor): 2.2 nM | Ki (D(2) dopamine receptor [5]): 9.7 nM | Ki [2]: 28.4 nM | Ki (D(2) dopamine receptor [3]): 547 nM
